Screens (PubChem)
In the library only some 6.4% were active in any assay of this set; here they are far more common.
EBV gp42 inh = inhibitors of Epstein-Barr virus glycoprotein 42 | AID 1085 | Fluorescence polarization binding assay, mP read-out | Q1HVG2 | inhibition, % (tested at 21.74 µM) | actives 0.42% (n = 220,000); in the data active means inhibition above about 50%
Target sequence (Q1HVG2 whole entry, looked up): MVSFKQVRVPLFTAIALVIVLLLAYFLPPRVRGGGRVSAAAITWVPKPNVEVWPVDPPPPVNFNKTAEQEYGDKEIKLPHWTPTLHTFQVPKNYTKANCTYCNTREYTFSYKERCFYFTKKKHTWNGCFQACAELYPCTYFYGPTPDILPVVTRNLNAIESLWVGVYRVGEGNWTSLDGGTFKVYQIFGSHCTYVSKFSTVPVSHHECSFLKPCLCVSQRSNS
MPTP inh = blocks calcium-induced mitochondrial swelling; isolated mouse mitochondria, Ca2+ swelling absorbance, 30 min; inhibition, % at 10 µM; actives 1.4% (n = 360,000); AID 602449;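 active means inhibition of 50% or more, scaled per plate between neutral and stimulator controls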;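 further: 0% = DMSO wells given calcium and 100% = 1 mM EGTA wells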
CHOP inhibitor = inhibitors of CHOP induction in ER stress response; actives 3.8% (n = 220,000); inhibition, % at 10 µM; AID 2732; CHO-K1 CHOP-promoter luciferase, tunicamycin-induced, 15-18 h;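 active means compounds that reduced the stress-induced luciferase reporter signal by more than about 70% of percent inhibition, limit read from the data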;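 further: 0% = tunicamycin plus vehicle and 100% = wells without tunicamycin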
TbMetRS inhib = Trypanosoma brucei MetRS inhibition. actives 0.4% (n = 360,000). purified T. brucei MetRS, ATP depletion, Kinase-Glo luminescence. inhibition, % at 11.9 µM. AID 624268;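 active means inhibition above a per-plate cutoff of the control wells' mean inhibition plus 3 SD, cut at about 5.5% in these data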;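 further: 0% = DMSO wells median and 100% = median of wells with control inhibitor compound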
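technique = Kinase-Glo luminescence, ATP depletion format | system = purified MetRS (methionyl-tRNA synthetase) enzyme from Trypanosoma brucei | timing = 15 min preincubation, 2 h reaction, all 25 °C | evaluation = percent inhibition versus plate control medians | dosing = single dose, 11.9 µM final nominal, 0.9% final DMSO | also added = substrates ATP, L-methionine and bulk Escherichia coli tRNA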
NR3A LBD binder = modulates the human NR3A ligand-binding domain; Tm shift relative to glycine control, % at 25 µM; NR3A LBD differential scanning fluorimetry, Tm shift; 0% = protein alone, 100% = glycine-bound protein; AID 1259313; actives 2.5% (n = 340,000);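 active means melting temperature shift of at least 10% of the positive control shift, at one fixed dose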
WT yeast gro inh = growth inhibition of WT yeast, mitochondrial fusion screen; mitochondrial fusion phenotypic screen, WT strain; inhibition, % at 10 µM; actives 2.1% (n = 190,000); AID 1362; in the data active means inhibition above about 58%; tested in S. cerevisiae
Rh123 counter = membrane potential counter-screen of mitochondrial pore inhibitors; actives 78% (n = 5,000); shares compounds with MPTP inh; isolated mitochondria, Rhodamine 123 fluorescence; inhibition, % at 10 µM; AID 624504; in the data active means inhibition above about 22%;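 further: 0% = DMSO vehicle and 100% = positive control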
MPTP swell DR = dose response confirmation of mitochondrial permeability transition pore inhibitors | shares compounds with MPTP inh | isolated mitochondria swelling, absorbance | IC50, µM | actives 58% (n = 780) | AID 651561; in the data active means IC50 below about 20 µM
MPTP cs DR = MPTP inhibitor counter-screen activity, dose response | shares compounds with MPTP inh | isolated mitochondria counterscreen, fluorescence read-out | IC50, µM | actives 49% (n = 780); in the data active means IC50 below about 80 µM
An asterisk follows results filed as active; i = inactive; . = not tested or not shown.

SMILES | EBV gp42 inh | MPTP inh | CHOP inhibitor | TbMetRS inhib | NR3A LBD binder | WT yeast gro inh | Rh123 counter | others
Cc1cccc2sc(N(CCCN(C)C)C(=O)CCc3ccccc3)nc12 | -26.5 | -3.7 | 8.5 | -0.2 | 0.1 | 91.8 | .
O=C1/C(=C/c2ccccc2Cl)SC(=S)N1CCCC(=O)N(CCO)c1ccccc1 | . | 0.7 | . | 0.2 | -14.4 | . | .
CC(C)(C)CC(C)(C)NC(=O)Nc1cccc([N+](=O)[O-])c1 | 13.7 | 90.2* | 79.8* | -0.2 | -2.2 | 64.3* | 84.5*
COc1ccccc1NS(=O)(=O)c1cc(NC(=O)c2ccc(Cl)nc2)ccc1Cl | -3.0 | 55.6* | 55.7 | 1.7 | 16.1* | 13.5 | 72.4*
CCCCOc1nc2ccccc2nc1C(C#N)S(=O)(=O)c1ccccc1 (stereo not given) | -7.4 | 51.2* | 20.0 | -0.6 | 6.9 | 3.7 | 77.9*
Cc1cc(Nc2cccc(Cl)c2)nc(NCc2ccccc2)n1 | 22.0 | 82.2* | 106.0* | 0.8 | -2.2 | 97.2* | 86.8*
CCOC(=O)c1c(-c2ccccc2)cn2c(C)cc(C)nc12 | 5.5 | -0.5 | 21.6 | 0.3 | -1.1 | 10.8 | .
N#C/C(=N\Nc1cccc(Cl)c1)C(=O)c1ccccc1 | -0.8 | 95.6* | -2.9 | -0.4 | 2.9 | 72.3* | 80.5*
O=[N+]([O-])c1ccc(N=Nc2ccc(O)cc2O)cc1 | -22.6 | 84.3* | 41.9 | -0.3 | 0.0 | 15.6 | 80.3*
O=S(=O)(Nc1nc2ccccc2nc1N1CCN(c2ccccc2)CC1)c1ccc(F)cc1 | 23.9 | 78.6* | 49.4 | -1.2 | 23.8* | 43.1 | 72.0*
c1ccc2c(C[C@@H]3CNCCN3CC3CCCCC3)cccc2c1 | . | 53.7* | . | 0.1 | -0.8 | . | -12.2
COc1ccc(NC(=O)Nn2cnnc2)cc1OC | . | 0.6 | . | -0.4 | 0.6 | . | .
CCOC(=O)c1cn[nH]c1NC(=S)Nc1ccc(Cl)cc1 | -10.3 | 66.1* | -8.3 | 3.8 | 3.5 | . | 64.7*
CCOC(=O)N1CCN(C(=O)C(CC(C)C)NS(=O)(=O)c2ccc3c(c2)oc(=O)n3C)CC1 (stereo not given) | 13.2 | -2.3 | 55.2 | 0.2 | -0.1 | 4.7 | .
CC(C)(C)C(=O)Nc1nnc(CCc2ccccc2)s1 | . | 0.1 | . | -0.7 | 1.1 | . | .
COc1ccc(N/C=C/C(=O)c2ccc(OC)c(OC)c2)cc1 | -22.5 | 2.4 | 25.5 | 0.8 | -3.8 | . | .
C[C@@H]1CC=C[C@H]2[C@H]1C(=O)N(Cc1ccccc1)[C@H]2c1ccc(-c2ccc(N(C)C)cc2)cc1F | -23.1 | 4.7 | -3.4 | -0.3 | 1.3 | . | .
O=S(=O)(Nc1nc2ccccc2nc1Nc1cccc(S(=O)(=O)N2CCCCC2)c1)c1ccccc1 | 17.7 | 55.2* | 74.5* | -0.1 | 13.0* | -10.1 | 44.4*
Cc1cc(N=NC(=O)c2ccccc2O)c2ccccc2c1O | -3.7 | 73.7* | 4.2 | 0.5 | 1.0 | 18.8 | 90.7*
CC(C)(C)c1ccc(C(=O)Nc2c3c(nn2C(C)(C)C)CS(=O)(=O)C3)cc1 | . | 0.3 | . | -0.4 | -0.8 | . | .
Cc1nn(-c2ccccc2)c(N2CCCC2)c1/C=N/NC(=O)c1cc2ccccc2cc1O | -46.3 | 96.9* | 5.9 | 1.9 | 8.8 | 14.5 | 69.8*
Cc1cc(Cl)ccc1NC(=S)N(CCCN1CCOCC1)Cc1cccs1 | 44.1 | 1.1 | 22.3 | 0.4 | -8.7 | 6.7 | .
CN1CCN(c2nc3c(c(=O)[nH]c(=O)n3C)n2Cc2ccccc2)CC1 | . | 0.4 | . | -0.1 | -1.8 | . | .
O=C(COc1ccc(C(=O)c2ccccc2)cc1)NC1CCCCC1 | -7.9 | 2.8 | 31.7 | 0.5 | 1.5 | -12.9 | .
COCCNC(=S)N/N=C(\C)c1ccccc1O | 4.9 | -0.3 | -117.6 | -0.7 | 5.7 | 6.9 | .
SMILES | EBV gp42 inh | MPTP inh | CHOP inhibitor | TbMetRS inhib | NR3A LBD binder | WT yeast gro inh | Rh123 counter | others
CC(=O)c1ccc(OCCCC(=O)N2CCN(S(=O)(=O)c3cc(C)ccc3C)CC2)cc1 | . | -0.8 | . | -0.4 | 2.2 | . | .
O=C(NCc1cccnc1)c1ccc(-c2ccc(F)c(F)c2)c2ccoc12 | . | 92.1* | . | -0.4 | . | . | 83.7*
Cc1noc(C)c1C(=O)OCC(=O)Nc1ccccc1C(=O)NC(C)c1ccccc1 (stereo not given) | -6.3 | -0.2 | 0.0 | -0.3 | 1.4 | -8.3 | .
CCOc1ccc(OCc2cccc(C(=O)Nc3ccc(CN4CCCCC4)cc3)c2)cc1 | -11.5 | 87.4* | 61.4 | -0.2 | -2.2 | 26.1 | -11.9 | MPTP swell DR=2.37*;MPTP cs DR=43*
O=S(=O)(c1cccc(NC(=S)N2CCN(c3ccc(F)cc3)CC2)c1)C(F)F | 2.8 | 66.9* | 36.0 | -0.8 | -3.9 | 28.1 | 61.5*
CCSc1nnc(NC(=O)c2ccccc2)s1 | -11.5 | -0.1 | -155.0 | -0.9 | -3.2 | 3.6 | .
COc1cc(/C=N\NC(=O)CN2CCOCC2)ccc1OCC(=O)Nc1ccc(C)c(C)c1 | -12.2 | -0.2 | 27.6 | -1.2 | 0.8 | -8.2 | .
Cc1nn(C(C)C(=O)NNC(=S)Nc2ccc(Cl)cc2)c(C)c1[N+](=O)[O-] (stereo not given) | -27.4 | 51.4* | -10.2 | 0.7 | 0.0 | 1.4 | 60.0*
CCc1ccc(C2C(C#N)=C(N)SC(N)=C2C#N)cc1 | -52.7 | 74.4* | 30.1 | -0.3 | 1.3 | 1.4 | 82.0*
Oc1oc(-c2ccccc2)nc1C=Nc1ccccc1 | -9.4 | -0.8 | -32.3 | 1.1 | -31.6 | -15.9 | .
CCOC(=O)C1CCN(C(=O)CCN2C(=O)C3C4C=CC(C4)C3C2=O)CC1 (stereo not given) | -7.0 | -0.7 | -10.7 | -1.0 | -0.6 | 7.0 | .
O=C1C2CC=CCC2C(=O)N1c1ccc(NCCc2ccc(O)cc2)c([N+](=O)[O-])c1 (stereo not given) | -0.8 | 91.4* | -33.3 | 0.0 | 2.7 | 4.1 | 76.3*
O=C1C/C(=C/NCc2ccccc2)C(=O)N1 | -6.2 | -0.5 | -10.8 | -0.8 | -0.2 | 7.7 | .
CCCCCc1ccc(-c2cn(CN3C(=O)c4ccccc4C3=O)nn2)cc1 | . | 71.2* | . | -0.4 | 9.9 | . | 10.9 | MPTP swell DR=<0.2*;MPTP cs DR=<2.5*
O=[N+]([O-])c1cc(C(F)(F)F)ccc1NCCCCNS(=O)(=O)c1ccc2ccccc2c1 | -15.4 | 90.8* | 82.8* | -0.4 | 5.0 | . | 78.7*
CCCCSCCCNC(=O)Nc1ccc(CC)cc1 | 2.1 | 85.9* | -0.3 | -0.7 | -3.1 | 24.1 | 83.4*
